# ChEMBL document CHEMBL5724801, “EUbOPEN Chemogenomics Library - Multiplex” (2024)
# Where “and” joins values, the source holds several entries; their conditions need not be identical. Equal values may be shown once.
# Tested on: Fibroblast
# Assay: Multiplex assay against human fibroblast
# Format: toxicity, cell-based
# Procedure, shortened: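 Per cents of healthy-nucleus cells form the tubulin, mitochondrial-mass and membrane-permeability phenotype values. Live cells were stained at seeding with Hoechst33342, BioTracker Green Microtubule Cytoskeleton Dye, MitoTracker Red and Annexin V Alexa Fluor 680. After compound addition they were imaged on a CQ1 microscope at 37°C and 5% CO2, and CellPathfinder machine-learning gating split them into Hoechst high-intensity objects or normal cells, normal cells into healthy, pyknosed or fragmented nuclei, and pyknosed cells into mitotic or apoptotic.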
# [1] = 12 h, 1 µM, compound concentration 1 uM
# [2] = 12 h, 10 µM, compound concentration 10 uM
# [3] = 24 h, 1 µM, compound concentration 1 uM
# [4] = 24 h, 10 µM, compound concentration 10 uM
# [5] = 48 h, 1 µM, compound concentration 1 uM
# [6] = 48 h, 10 µM, compound concentration 10 uM
structure (smiles),measurement,setting,value
CC(/C=C1\SC(=S)N(CCCC(=O)Nc2ccc(C(=O)O)c(O)c2)C1=O)=C\c1ccccc1,Population Apoptotic (%),[1],50% and 33%
same,Population Fragmented Nuclei (%),[1],14% and 19%
same,Population Healthy Nuclei (%),[1],71% and 60%
same,Population Hoechst High Intensity Objects (%),[1],2% and 3%
same,Population Membrane Permeable-Phenotype (%),[1],0% and 13%
same,Population Mitochondria Different-Phenotype (%),[1],2% and 9%
same,Population Mitotic Cells (%),[1],50% and 66%
same,Population Normal (%),[1],97% and 96%
same,Population Pyknosed Nuclei (%),[1],13% and 19%
same,Population Tubulin-Different-Phenotype (%),[1],28% and 54%
same,Total Cell Count,[1],206 and 157
same,Population Apoptotic (%),[2],56% and 40%
same,Population Fragmented Nuclei (%),[2],15% and 19%
same,Population Healthy Nuclei (%),[2],70% and 48%
same,Population Hoechst High Intensity Objects (%),[2],2% and 4%
same,Population Membrane Permeable-Phenotype (%),[2],0% and 8%
same,Population Mitochondria Different-Phenotype (%),[2],5%
same,Population Mitotic Cells (%),[2],43% and 59%
same,Population Normal (%),[2],97% and 95%
same,Population Pyknosed Nuclei (%),[2],13% and 31%
same,Population Tubulin-Different-Phenotype (%),[2],44% and 54%
same,Total Cell Count,[2],123 and 122
same,Population Apoptotic (%),[3],54% and 33%
same,Population Fragmented Nuclei (%),[3],17%
same,Population Healthy Nuclei (%),[3],72% and 63%
same,Population Hoechst High Intensity Objects (%),[3],1% and 2%
same,Population Membrane Permeable-Phenotype (%),[3],2% and 5%
same,Population Mitochondria Different-Phenotype (%),[3],4% and 12%
same,Population Mitotic Cells (%),[3],45% and 66%
same,Population Normal (%),[3],98% and 97%
same,Population Pyknosed Nuclei (%),[3],10% and 19%
same,Population Tubulin-Different-Phenotype (%),[3],25% and 44%
same,Total Cell Count,[3],208 and 144
same,Population Apoptotic (%),[4],66% and 53%
same,Population Fragmented Nuclei (%),[4],11% and 20%
same,Population Healthy Nuclei (%),[4],81% and 53%
same,Population Hoechst High Intensity Objects (%),[4],0% and 4%
same,Population Membrane Permeable-Phenotype (%),[4],0% and 11%
same,Population Mitochondria Different-Phenotype (%),[4],4%
same,Population Mitotic Cells (%),[4],33% and 46%
same,Population Normal (%),[4],99% and 95%
same,Population Tubulin-Different-Phenotype (%),[4],25% and 70%
same,Total Cell Count,[4],119 and 120
same,Population Apoptotic (%),[5],78% and 45%
same,Population Fragmented Nuclei (%),[5],24% and 29%
same,Population Healthy Nuclei (%),[5],66% and 56%
same,Population Hoechst High Intensity Objects (%),[5],3% and 1%
same,Population Membrane Permeable-Phenotype (%),[5],1% and 7%
same,Population Mitochondria Different-Phenotype (%),[5],2% and 6%
same,Population Mitotic Cells (%),[5],21% and 54%
same,Population Normal (%),[5],96% and 98%
same,Population Pyknosed Nuclei (%),[5],9% and 14%
same,Population Tubulin-Different-Phenotype (%),[5],31% and 44%
same,Total Cell Count,[5],216 and 159
same,Population Apoptotic (%),[6],46% and 59%
same,Population Fragmented Nuclei (%),[6],18% and 34%
same,Population Healthy Nuclei (%),[6],69% and 46%
same,Population Hoechst High Intensity Objects (%),[6],0% and 3%
same,Population Membrane Permeable-Phenotype (%),[6],0% and 5%
same,Population Mitochondria Different-Phenotype (%),[6],1% and 5%
same,Population Mitotic Cells (%),[6],53% and 40%
same,Population Normal (%),[6],100% and 96%
same,Population Pyknosed Nuclei (%),[6],12% and 19%
same,Population Tubulin-Different-Phenotype (%),[6],33% and 58%
same,Total Cell Count,[6],124 and 118
Cc1c(CC(=O)O)c2cccnc2n1Cc1ccc(S(C)(=O)=O)cc1C(F)(F)F [FEVIPIPRANT],Population Apoptotic (%),[1],44% and 25%
same,Population Fragmented Nuclei (%),[1],22% and 33%
same,Population Healthy Nuclei (%),[1],60% and 48%
same,Population Hoechst High Intensity Objects (%),[1],3%
same,Population Mitochondria Different-Phenotype (%),[1],3% and 12%
same,Population Mitotic Cells (%),[1],55% and 74%
same,Population Normal (%),[1],96%
same,Population Pyknosed Nuclei (%),[1],18% and 17%
same,Population Tubulin-Different-Phenotype (%),[1],20% and 56%
same,Total Cell Count,[1],156
same,Population Apoptotic (%),[2],34% and 22%
same,Population Fragmented Nuclei (%),[2],10% and 21%
same,Population Healthy Nuclei (%),[2],71% and 54%
same,Population Hoechst High Intensity Objects (%),[2],3% and 5%
same,Population Membrane Permeable-Phenotype (%),[2],1% and 9%
same,Population Mitochondria Different-Phenotype (%),[2],4% and 6%
same,Population Mitotic Cells (%),[2],65% and 77%
same,Population Normal (%),[2],96% and 94%
same,Population Pyknosed Nuclei (%),[2],17% and 23%
same,Population Tubulin-Different-Phenotype (%),[2],25% and 55%
same,Total Cell Count,[2],132 and 139
same,Population Apoptotic (%),[3],55% and 52%
same,Population Fragmented Nuclei (%),[3],14% and 35%
same,Population Healthy Nuclei (%),[3],66% and 47%
same,Population Hoechst High Intensity Objects (%),[3],3%
same,Population Membrane Permeable-Phenotype (%),[3],1% and 4%
same,Population Mitochondria Different-Phenotype (%),[3],5% and 8%
same,Population Mitotic Cells (%),[3],44% and 48%
same,Population Normal (%),[3],96%
same,Population Pyknosed Nuclei (%),[3],19% and 17%
same,Population Tubulin-Different-Phenotype (%),[3],23% and 50%
same,Total Cell Count,[3],156 and 150
same,Population Apoptotic (%),[4],57% and 31%
same,Population Fragmented Nuclei (%),[4],16% and 22%
same,Population Healthy Nuclei (%),[4],67% and 55%
same,Population Hoechst High Intensity Objects (%),[4],1% and 7%
same,Population Membrane Permeable-Phenotype (%),[4],1% and 5%
same,Population Mitochondria Different-Phenotype (%),[4],2% and 5%
same,Population Mitotic Cells (%),[4],42% and 68%
same,Population Normal (%),[4],98% and 92%
same,Population Pyknosed Nuclei (%),[4],16% and 21%
same,Population Tubulin-Different-Phenotype (%),[4],24% and 52%
same,Total Cell Count,[4],130 and 146
same,Population Apoptotic (%),[5],65% and 63%
same,Population Fragmented Nuclei (%),[5],16% and 39%
same,Population Healthy Nuclei (%),[5],67% and 47%
same,Population Hoechst High Intensity Objects (%),[5],5% and 6%
same,Population Membrane Permeable-Phenotype (%),[5],0% and 4%
same,Population Mitochondria Different-Phenotype (%),[5],4% and 8%
same,Population Mitotic Cells (%),[5],35% and 36%
same,Population Normal (%),[5],94% and 93%
same,Population Pyknosed Nuclei (%),[5],16% and 12%
same,Population Tubulin-Different-Phenotype (%),[5],16% and 47%
same,Total Cell Count,[5],132 and 157
same,Population Apoptotic (%),[6],73% and 58%
same,Population Fragmented Nuclei (%),[6],22% and 32%
same,Population Healthy Nuclei (%),[6],62% and 53%
same,Population Hoechst High Intensity Objects (%),[6],2%
same,Population Membrane Permeable-Phenotype (%),[6],0% and 3%
same,Population Mitochondria Different-Phenotype (%),[6],3% and 2%
same,Population Mitotic Cells (%),[6],26% and 41%
same,Population Normal (%),[6],97%
same,Population Pyknosed Nuclei (%),[6],14%
same,Population Tubulin-Different-Phenotype (%),[6],29% and 52%
same,Total Cell Count,[6],132 and 171
